# Test system: Platelet
# Assay: Inhibition of ADP-induced human platelet aggregation
# Format: functional, cell-based
# Outline: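 Human PRP from fasted, medication-free healthy male volunteers: citrated blood (0.38% final) spun at 800 rpm for 10 min; PPP from a 2500 rpm, 10 min spin. Compounds in DMSO (0.01% final) preincubated 2 min at 37 °C before ADP activation. Born turbidimetry; maximum curve height read, % inhibition versus vehicle; IC50 from linear regression of % inhibition against concentration.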
row,SMILES,IC50 [nM]
1,CC(C)(C(=O)O)N1CCC(Nc2nc(-c3ccc(C(=N)N)cc3)cs2)CC1,> 10000
2,N=C(N)c1ccc(-c2csc(N(CCC(=O)O)C3CCN(CC(=O)O)CC3)n2)cc1,46
3,N=C(N)c1ccc(-c2csc(N(Cc3ccccc3)C3CCN(CC(=O)O)CC3)n2)cc1,230
4,N=C(N)c1ccc(-c2csc(NC3CCN(CCC(=O)O)CC3)n2)cc1,1800
5,N=C(N)c1ccc(-c2csc(NC3CCN(CC(=O)O)CC3)n2)cc1,42
6,N=C(N)c1ccc(-c2csc(NC3CCN(C(C(=O)O)c4ccccc4Cl)CC3)n2)cc1 (stereo not drawn),6000
7,N=C(N)c1ccc(-c2csc(NC3CCN(C(C(=O)O)c4ccccc4)CC3)n2)cc1 (stereo not drawn),65
8,CN(c1nc(-c2ccc(C(=N)N)cc2)cs1)C1CCN(CC(=O)O)CC1,160
9,N=C(N)c1ccc(-c2csc(N(CCCC(=O)O)C3CCN(CC(=O)O)CC3)n2)cc1,96
10,N=C(N)c1ccc(-c2csc(N(CC(=O)O)C3CCN(CC(=O)O)CC3)n2)cc1,170
11,N=C(N)c1ccc(-c2csc(NC3CCN(C(CC(=O)O)C(=O)O)CC3)n2)cc1 (stereo not drawn),85
12,CC(C(=O)O)N1CCC(Nc2nc(-c3ccc(C(=N)N)cc3)cs2)CC1 (stereo not drawn),250
13,CCc1ccccc1Nc1nc(-c2cccnc2)cs1,1350
14,CCc1cccc(CC)c1Nc1nc(-c2cccnc2)cs1,2190
15,Fc1ccccc1Nc1nc(-c2cccnc2)cs1,484
16,c1cncc(-c2csc(Nc3cccc4ccccc34)n2)c1,2890
17,Nc1nc(-c2cccnc2)c[s+]1[O-] (stereo not drawn),1410
18,Cc1ccc(Nc2nc(-c3cccnc3)cs2)cc1,2000
